These results are taken from ChEMBL document CHEMBL1137816, “New polyhydroxylated pyrrolidine, piperidine, and pyrrolizidine alkaloids from Scilla sibirica” (J Nat Prod, 2002).

Assay [1] has as its target T1, Beta-galactosidase (Bos taurus) (UniProt Q58D55).
T1 sequence (whole entry): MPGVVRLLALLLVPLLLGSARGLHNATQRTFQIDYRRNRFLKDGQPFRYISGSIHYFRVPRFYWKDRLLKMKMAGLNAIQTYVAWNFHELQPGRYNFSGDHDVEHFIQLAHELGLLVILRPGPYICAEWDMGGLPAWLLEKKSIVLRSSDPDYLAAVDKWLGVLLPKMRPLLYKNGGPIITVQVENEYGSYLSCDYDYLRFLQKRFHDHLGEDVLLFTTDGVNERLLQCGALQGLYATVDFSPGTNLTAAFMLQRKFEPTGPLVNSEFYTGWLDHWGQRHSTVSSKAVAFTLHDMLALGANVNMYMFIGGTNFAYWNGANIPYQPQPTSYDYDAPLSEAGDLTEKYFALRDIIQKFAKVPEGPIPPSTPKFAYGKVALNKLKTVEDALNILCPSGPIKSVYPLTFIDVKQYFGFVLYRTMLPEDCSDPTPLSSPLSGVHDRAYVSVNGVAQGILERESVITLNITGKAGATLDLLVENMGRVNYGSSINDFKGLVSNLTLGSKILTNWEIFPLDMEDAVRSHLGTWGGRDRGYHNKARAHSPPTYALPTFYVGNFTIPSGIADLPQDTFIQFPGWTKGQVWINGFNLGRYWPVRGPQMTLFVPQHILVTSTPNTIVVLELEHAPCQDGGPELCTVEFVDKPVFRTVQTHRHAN
The experiment in a line: Inhibition of bovine liver beta-galactosidase assessed as p-nitrophenol release at 1000 uM after 30 mins by spectrophotometry. In short, it runs like this: (§1)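 p-Nitrophenyl glycoside substrates: Penicillium decumbens α-L-rhamnosidase at pH 4.5, bovine epididymis α-L-fucosidase at pH 5.5, bovine liver β-galactosidase at pH 6.8. β-Mannosidase came from rat epididymal fluid purified from epididymis, with p-nitrophenyl-β-D-mannoside at pH 5.2. Enzyme, substrate and inhibitor were incubated 30 min at 37 °C. The reaction was stopped with 400 mM Na2CO3, and p-nitrophenol was read at 400 nm.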

Assay [2] concerns the target Lysosomal alpha-glucosidase (Rattus norvegicus) (UniProt Q6P7A9). The experiment in a line: Inhibition of rat intestinal maltase assessed as D-glucose release at 1000 uM after 30 mins by Glucose B-test. The method in brief: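 Brush border membranes from rat small intestine served as the enzyme source, with maltose substrate at pH 5.8. Incubation with inhibitor was 30 min at 37 °C. Released D-glucose was measured colorimetrically by Glucose B-test.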

Assay [3] addresses T2, Tissue alpha-L-fucosidase (Bos taurus, UniProt Q2KIM0).
T2 sequence (Q2KIM0 whole entry): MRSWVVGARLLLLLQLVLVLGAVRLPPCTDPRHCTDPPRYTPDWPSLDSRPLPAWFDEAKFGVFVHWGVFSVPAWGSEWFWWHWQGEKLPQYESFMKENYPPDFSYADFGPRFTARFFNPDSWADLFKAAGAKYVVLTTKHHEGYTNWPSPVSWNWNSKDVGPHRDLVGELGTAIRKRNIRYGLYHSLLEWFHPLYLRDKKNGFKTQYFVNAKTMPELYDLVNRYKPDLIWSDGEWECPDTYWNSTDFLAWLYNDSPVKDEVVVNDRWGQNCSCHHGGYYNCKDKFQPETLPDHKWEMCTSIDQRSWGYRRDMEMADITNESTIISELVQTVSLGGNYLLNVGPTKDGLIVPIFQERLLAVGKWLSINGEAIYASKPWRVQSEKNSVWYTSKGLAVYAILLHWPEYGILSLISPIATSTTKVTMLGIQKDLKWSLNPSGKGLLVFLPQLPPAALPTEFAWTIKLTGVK
The assay is described as follows: Inhibition of bovine epididymis alpha-L-fucosidase assessed as p-nitrophenol release after 30 mins by spectrophotometry. The method in brief: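 Enzyme from bovine epididymis, run at pH 5.5 with the appropriate p-nitrophenyl glycoside substrate. Enzyme, substrate and inhibitor incubated together 30 min at 37 °C. Reaction stopped by adding 400 mM Na2CO3; p-nitrophenol measured spectrometrically at 400 nm.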

For a further assay, the system named is Oryza sativa. The experiment in a line: Inhibition of rice alpha-glucosidase assessed as D-glucose release at 1000 uM after 10 mins by Glucose B-test. The method in brief:
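Rice α-glucosidase was assayed with maltose as substrate at the enzyme's optimum pH. Incubation with inhibitor was 10 min at 37 °C. Released D-glucose was determined colorimetrically by Glucose B-test.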

The target of assay [4] is Oligo-1,6-glucosidase IMA1 (Saccharomyces cerevisiae S288c) (UniProt P53051). The experiment in a line: Inhibition of yeast alpha-glucosidase assessed as D-glucose release at 1000 uM after 30 mins by Glucose B-test.
Oligo-1,6-glucosidase IMA1 (Saccharomyces cerevisiae S288c), sequence (P53051 whole entry): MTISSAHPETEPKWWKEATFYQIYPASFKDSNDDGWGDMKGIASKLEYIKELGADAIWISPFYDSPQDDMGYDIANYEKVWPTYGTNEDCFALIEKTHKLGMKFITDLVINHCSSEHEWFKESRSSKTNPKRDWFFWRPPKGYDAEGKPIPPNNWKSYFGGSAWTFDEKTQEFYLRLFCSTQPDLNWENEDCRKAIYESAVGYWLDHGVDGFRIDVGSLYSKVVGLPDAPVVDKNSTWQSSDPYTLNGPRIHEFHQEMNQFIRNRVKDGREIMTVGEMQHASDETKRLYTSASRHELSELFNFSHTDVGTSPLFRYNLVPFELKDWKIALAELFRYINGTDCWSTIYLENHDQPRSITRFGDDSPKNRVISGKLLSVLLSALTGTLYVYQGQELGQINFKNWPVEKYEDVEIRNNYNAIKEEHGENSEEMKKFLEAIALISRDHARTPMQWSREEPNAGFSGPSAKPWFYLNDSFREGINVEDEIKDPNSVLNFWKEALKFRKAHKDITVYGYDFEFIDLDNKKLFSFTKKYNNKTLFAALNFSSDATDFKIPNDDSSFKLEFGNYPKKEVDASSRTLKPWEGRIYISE
Assay [5] is described as follows: Inhibition of rat intestinal amyloglucosidase.
Assay [6] deals with Lysosomal alpha-glucosidase (Rattus norvegicus) (UniProt Q6P7A9). The experiment in a line: Inhibition of rat liver lysosome alpha-glucosidase assessed as D-glucose release at 1000 uM after 30 mins by Glucose B-test.
Lysosomal alpha-glucosidase (Rattus norvegicus), sequence (Q6P7A9 whole entry): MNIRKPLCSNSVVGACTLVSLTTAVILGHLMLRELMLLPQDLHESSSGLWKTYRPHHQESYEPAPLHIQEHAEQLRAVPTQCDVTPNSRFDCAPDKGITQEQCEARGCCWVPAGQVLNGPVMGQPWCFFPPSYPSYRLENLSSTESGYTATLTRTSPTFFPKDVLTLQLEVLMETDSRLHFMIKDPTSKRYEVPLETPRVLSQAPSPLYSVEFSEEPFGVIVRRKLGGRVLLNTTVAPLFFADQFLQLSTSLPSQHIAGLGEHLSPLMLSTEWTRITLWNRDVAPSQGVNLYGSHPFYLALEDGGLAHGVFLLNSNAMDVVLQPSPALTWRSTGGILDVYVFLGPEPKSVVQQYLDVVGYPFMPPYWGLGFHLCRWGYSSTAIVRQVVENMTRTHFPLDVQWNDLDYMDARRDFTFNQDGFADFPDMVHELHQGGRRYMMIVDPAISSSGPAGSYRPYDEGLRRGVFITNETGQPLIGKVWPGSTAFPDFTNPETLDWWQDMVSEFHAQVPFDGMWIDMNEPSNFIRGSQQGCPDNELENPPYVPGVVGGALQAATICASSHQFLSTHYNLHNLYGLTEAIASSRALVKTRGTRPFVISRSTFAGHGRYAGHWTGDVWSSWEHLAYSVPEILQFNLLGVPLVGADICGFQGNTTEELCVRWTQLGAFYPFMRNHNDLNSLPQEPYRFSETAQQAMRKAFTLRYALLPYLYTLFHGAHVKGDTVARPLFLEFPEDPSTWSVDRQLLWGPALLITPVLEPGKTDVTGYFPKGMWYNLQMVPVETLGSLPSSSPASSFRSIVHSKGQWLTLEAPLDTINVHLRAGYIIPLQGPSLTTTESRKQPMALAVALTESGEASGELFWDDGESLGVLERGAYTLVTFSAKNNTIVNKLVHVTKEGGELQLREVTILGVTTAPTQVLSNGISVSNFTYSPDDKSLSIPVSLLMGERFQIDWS
Assay [7] has as its target T3, Tissue alpha-L-fucosidase (Bos taurus) (UniProt Q2KIM0).
T3 sequence (whole entry): T2 sequence (Q2KIM0 whole entry)
The experiment in a line: Inhibition of bovine epididymis alpha-L-fucosidase assessed as p-nitrophenol release at 1000 uM after 30 mins by spectrophotometry. In short, it runs like this:
as §1

The subject of another assay is Penicillium decumbens. The experiment in a line: Inhibition of Penicillium decumbens alpha-L-rhamnosidase assessed as p-nitrophenol release at 1000 uM by spectrophotometry. In short, it runs like this: as §1
Assay [8] has as its target Lactase/phlorizin hydrolase (Rattus norvegicus, UniProt Q02401). The assay is described as follows: Inhibition of rat intestinal lactase assessed as p-nitrophenol release after 30 mins by spectrophotometry.
Assay [9] deals with Oligo-1,6-glucosidase IMA1 (Saccharomyces cerevisiae S288c) (UniProt P53051). The assay is described as follows: Inhibition of yeast alpha-glucosidase assessed as p-nitrophenol release at 1000 uM after 30 mins measured spectrometrically at 400 nm.
Another assay concerns the target T4, Beta-mannosidase (Rattus norvegicus, UniProt Q4FZV0).
T4 sequence (Q4FZV0 whole entry): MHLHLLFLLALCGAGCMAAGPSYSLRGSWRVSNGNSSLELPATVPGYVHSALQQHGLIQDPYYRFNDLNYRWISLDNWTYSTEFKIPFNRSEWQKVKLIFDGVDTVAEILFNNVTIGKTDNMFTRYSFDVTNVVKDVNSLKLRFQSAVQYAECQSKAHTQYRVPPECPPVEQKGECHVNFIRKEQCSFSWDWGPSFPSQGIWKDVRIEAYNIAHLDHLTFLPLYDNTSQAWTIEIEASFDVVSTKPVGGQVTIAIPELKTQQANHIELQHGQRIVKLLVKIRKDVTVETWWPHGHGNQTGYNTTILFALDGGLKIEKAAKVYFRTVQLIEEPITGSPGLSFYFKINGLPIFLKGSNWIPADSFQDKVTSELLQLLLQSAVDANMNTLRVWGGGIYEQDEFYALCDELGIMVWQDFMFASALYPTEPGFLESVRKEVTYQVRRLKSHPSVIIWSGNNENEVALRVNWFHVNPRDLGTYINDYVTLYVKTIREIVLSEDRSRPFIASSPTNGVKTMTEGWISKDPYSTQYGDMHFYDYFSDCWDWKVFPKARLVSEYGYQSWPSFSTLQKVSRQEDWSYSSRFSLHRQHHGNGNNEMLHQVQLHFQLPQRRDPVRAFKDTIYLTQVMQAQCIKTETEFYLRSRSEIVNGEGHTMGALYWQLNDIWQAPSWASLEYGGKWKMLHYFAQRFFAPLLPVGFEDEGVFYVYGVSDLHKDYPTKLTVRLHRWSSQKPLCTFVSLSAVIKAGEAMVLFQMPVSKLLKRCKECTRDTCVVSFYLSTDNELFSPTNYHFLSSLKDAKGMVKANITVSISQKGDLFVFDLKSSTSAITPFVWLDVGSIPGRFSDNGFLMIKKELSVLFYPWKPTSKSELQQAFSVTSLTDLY
The assay is described as follows: Inhibition of rat epididymis beta-mannosidase assessed as p-nitrophenol release after 30 mins by spectrophotometry. In short, it runs like this: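 Source was rat epididymal fluid purified from epididymis. Assayed at pH 5.2 with p-nitrophenyl-β-D-mannoside, incubated with inhibitor 30 min at 37 °C. Stopped with 400 mM Na2CO3; p-nitrophenol read at 400 nm.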

For assay [10], the target named is Lysosomal alpha-glucosidase (Rattus norvegicus) (UniProt Q6P7A9). The experiment in a line: Inhibition of rat liver lysosome alpha-glucosidase assessed as p-nitrophenol release at 1000 uM after 30 mins measured spectrometrically at 400 nm.
The target in assay [11] is T5, Beta-mannosidase (Rattus norvegicus) (UniProt Q4FZV0).
T5 sequence (whole entry): T4 sequence (Q4FZV0 whole entry)
The assay is described as follows: Inhibition of rat epididymis beta-mannosidase assessed as p-nitrophenol release at 1000 uM after 30 mins by spectrophotometry. The method in brief:
as §1

The target in the next assay is Alpha-glucosidase MAL12 (Saccharomyces cerevisiae S288c, UniProt P53341). The assay is described as follows: Inhibition of yeast alpha-glucosidase assessed as p-nitrophenol release after 30 mins measured at 400 nm.
Alpha-glucosidase MAL12, sequence (P53341 whole entry): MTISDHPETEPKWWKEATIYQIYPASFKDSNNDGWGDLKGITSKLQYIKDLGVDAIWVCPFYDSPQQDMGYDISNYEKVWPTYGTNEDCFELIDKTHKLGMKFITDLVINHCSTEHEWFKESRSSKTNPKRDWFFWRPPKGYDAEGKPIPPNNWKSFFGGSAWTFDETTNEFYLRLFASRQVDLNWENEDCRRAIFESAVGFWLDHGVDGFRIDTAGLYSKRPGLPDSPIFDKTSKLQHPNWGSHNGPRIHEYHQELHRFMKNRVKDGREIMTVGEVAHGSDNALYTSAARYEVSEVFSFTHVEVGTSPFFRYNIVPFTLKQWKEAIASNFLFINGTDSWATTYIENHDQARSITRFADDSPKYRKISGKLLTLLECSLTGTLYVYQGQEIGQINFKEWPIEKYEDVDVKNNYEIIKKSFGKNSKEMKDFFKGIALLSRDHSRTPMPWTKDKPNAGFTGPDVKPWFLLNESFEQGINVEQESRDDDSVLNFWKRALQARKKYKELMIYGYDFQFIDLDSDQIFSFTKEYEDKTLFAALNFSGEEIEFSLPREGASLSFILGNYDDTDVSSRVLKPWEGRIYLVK
A short description of assay [12]: Inhibition of Penicillium decumbens alpha-L-rhamnosidase assessed as p-nitrophenol release after 30 mins by spectrophotometry. The method in brief: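 Penicillium decumbens enzyme assayed at pH 4.5 with the appropriate p-nitrophenyl glycoside. Substrate, diluted enzyme and inhibitor were incubated 30 min at 37 °C, then stopped with 400 mM Na2CO3. Released p-nitrophenol was read at 400 nm.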

The target in another assay is Beta-glucosidase A (Caldicellulosiruptor saccharolyticus, UniProt P10482). The experiment in a line: Inhibition of Caldocellum saccharolyticum beta-glucosidase assessed as p-nitrophenol release after 30 mins measured spectrometrically at 400 nm.
Beta-glucosidase A, sequence (P10482 whole entry): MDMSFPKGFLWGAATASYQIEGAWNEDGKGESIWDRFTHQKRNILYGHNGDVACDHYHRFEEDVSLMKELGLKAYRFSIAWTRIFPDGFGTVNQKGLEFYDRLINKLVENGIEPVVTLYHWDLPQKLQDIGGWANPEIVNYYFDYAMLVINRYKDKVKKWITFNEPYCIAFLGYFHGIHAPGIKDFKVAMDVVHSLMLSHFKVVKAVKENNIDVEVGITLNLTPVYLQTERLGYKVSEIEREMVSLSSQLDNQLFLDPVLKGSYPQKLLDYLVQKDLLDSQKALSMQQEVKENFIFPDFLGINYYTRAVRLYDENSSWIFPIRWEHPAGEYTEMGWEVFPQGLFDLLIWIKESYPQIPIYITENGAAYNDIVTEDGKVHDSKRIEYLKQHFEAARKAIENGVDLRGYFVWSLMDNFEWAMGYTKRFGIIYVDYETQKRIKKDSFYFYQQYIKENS
In the next assay the target is T6, Beta-galactosidase (Bos taurus, UniProt Q58D55).
T6 sequence (Q58D55 whole entry): T1 sequence (whole entry)
The experiment in a line: Inhibition of bovine liver beta-galactosidase assessed as p-nitrophenol release after 30 mins by spectrophotometry. In short, it runs like this:
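Bovine liver enzyme at pH 6.8 with the appropriate p-nitrophenyl glycoside. Incubated with inhibitor 30 min at 37 °C, quenched with 400 mM Na2CO3, and released p-nitrophenol read at 400 nm.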

Assay [13] concerns the target Lysosomal alpha-glucosidase (Rattus norvegicus, UniProt Q6P7A9). The experiment in a line: Inhibition of rat liver lysosome alpha-glucosidase assessed as p-nitrophenol release after 30 mins measured spectrometrically at 400 nm.
Assay [14] is described as follows: Inhibition of rice alpha-glucosidase assessed as D-glucose release after 10 mins by Glucose B-test. Further details: species or system Oryza sativa. The method in brief:
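Rice enzyme with maltose as substrate at the enzyme's optimum pH. Incubation with inhibitor ran 10 min at 37 °C. Released D-glucose determined colorimetrically with a glucose test kit.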

Each structure is given as a SMILES string. The source made the active and inactive calls. No cut-off for these calls is given here. Bounds are passed on as bounds.

Lysosomal alpha-glucosidase, sequence (Q6P7A9 whole entry): as the sequence (Q6P7A9 whole entry) above
Lactase/phlorizin hydrolase, sequence (Q02401 868-1928 limits assumed): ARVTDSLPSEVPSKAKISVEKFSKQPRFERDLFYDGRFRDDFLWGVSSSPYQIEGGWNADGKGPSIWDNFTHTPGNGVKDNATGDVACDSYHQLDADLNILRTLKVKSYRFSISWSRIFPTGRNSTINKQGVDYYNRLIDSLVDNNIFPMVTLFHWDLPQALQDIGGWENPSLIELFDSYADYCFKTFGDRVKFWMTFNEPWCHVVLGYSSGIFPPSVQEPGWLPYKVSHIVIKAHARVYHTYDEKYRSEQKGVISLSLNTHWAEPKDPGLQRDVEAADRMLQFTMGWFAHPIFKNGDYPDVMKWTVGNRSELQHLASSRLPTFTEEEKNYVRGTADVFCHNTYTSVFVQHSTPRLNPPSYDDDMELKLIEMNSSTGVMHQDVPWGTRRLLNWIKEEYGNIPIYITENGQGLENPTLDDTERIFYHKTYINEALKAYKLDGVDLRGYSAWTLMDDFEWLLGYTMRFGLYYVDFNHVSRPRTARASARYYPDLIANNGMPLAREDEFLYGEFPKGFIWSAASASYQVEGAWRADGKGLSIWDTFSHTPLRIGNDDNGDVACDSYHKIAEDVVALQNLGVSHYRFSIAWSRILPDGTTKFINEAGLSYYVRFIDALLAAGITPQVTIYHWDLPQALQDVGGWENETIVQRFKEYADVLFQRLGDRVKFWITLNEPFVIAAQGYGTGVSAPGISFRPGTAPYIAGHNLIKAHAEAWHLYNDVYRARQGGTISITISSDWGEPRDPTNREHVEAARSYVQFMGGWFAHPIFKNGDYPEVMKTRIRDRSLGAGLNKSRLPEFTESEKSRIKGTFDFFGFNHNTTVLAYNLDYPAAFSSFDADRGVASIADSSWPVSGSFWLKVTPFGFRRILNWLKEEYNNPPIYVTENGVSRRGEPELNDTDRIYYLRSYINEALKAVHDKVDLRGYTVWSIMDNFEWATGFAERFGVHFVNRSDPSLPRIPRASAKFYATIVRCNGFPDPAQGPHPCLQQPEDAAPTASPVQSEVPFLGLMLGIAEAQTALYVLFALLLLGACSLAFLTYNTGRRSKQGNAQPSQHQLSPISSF

By IC50 is commonly meant the concentration that gives 50% inhibition. In the case of `C[C@@H]1C[C@H](O)[C@@H]2[C@@H](O)[C@H](O)[C@@H](CO)N21` (relative stereo) [HYACINTHACINE B4], the outcome (in [1]; in assay [2]; in the assay on Oryza sativa; in assay [4]; in assay [6]; in assay [7]) was inactive. For the same compound, in the assay with Penicillium decumbens, the result was inactive. For the same compound, the IC50 in [3] is 23 µM; in assay [5], 89 µM.

`C[C@@H]1C[C@@H](O)[C@@H]2[C@H](O)[C@H](O)[C@@H](CO)N21` [HYACINTHACINE B3]: the outcome (in assay [1]; in [2]; with Oryza sativa; in assay [4]; in [6]; in [7]) was inactive. Moreover, the result with Penicillium decumbens was inactive. The IC50 in assay [5] was found to be 51 µM; in assay [8], 18 µM.

As usually defined, the inhibition is the change of the read-out against control, counted positive when it falls. Turning to `OCC[C@H]1N[C@H](CO)[C@@H](O)[C@@H]1O[C@@H]1O[C@H](CO)[C@@H](O)[C@H](O)[C@@H]1O`, the inhibition (in assay [9]; in assay [2]; with Oryza sativa; in assay [10]) was less than 50% throughout. The IC50 amounted to 160 µM on Beta-mannosidase and 78 µM in [3].

`OCC[C@H]1N[C@@H](CO)[C@H](O)[C@H]1O`: the inhibition (in assay [1]; in [9]; with Oryza sativa; in [11]; in the assay with Penicillium decumbens) was less than 50% throughout. The IC50 in assay [3] worked out at 840 µM.

As to `OCC[C@H]1N[C@H](CO)[C@@H](O)[C@@H]1O`, the inhibition (in [2]; with Oryza sativa; in assay [10]) was less than 50% in each case. Moreover, the IC50 at Beta-mannosidase turned out to be 320 µM; at Alpha-glucosidase MAL12 it was 250 µM; in assay [12] it was 94 µM; at Beta-glucosidase A, 350 µM; on Beta-galactosidase, 88 µM.

For `C[C@H]1N[C@H](CO)[C@@H](O)[C@H](O)[C@H]1O`, the inhibition in [9], in assay [11] and in assay [7] was less than 50% each time. For the same compound, the IC50 is 19 µM in [13], 94 µM in [12], 260 µM at Beta-galactosidase and 8 µM in assay [14].
